Data: ChEMBL document CHEMBL5724801, “EUbOPEN Chemogenomics Library - Multiplex” (2024)
Where “and” joins values, the source holds several entries; their conditions need not be identical. Equal values may be shown once.

Test system: Fibroblast
Assay: Multiplex assay against human fibroblast
Format: toxicity, cell-based
In short: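 Phenotypes for tubulin, mitochondrial mass and membrane permeability are expressed as per cents of healthy-nucleus cells. Cells were stained live at seeding with Hoechst33342, BioTracker Green Microtubule Cytoskeleton Dye, MitoTracker Red and Annexin V Alexa Fluor 680, then imaged after compound addition on a CQ1 microscope at 37°C and 5% CO2. Machine-learning gating in CellPathfinder separated Hoechst high-intensity objects from normal cells, divided normal cells by nuclear state (healthy, pyknosed, fragmented) and divided pyknosed cells into mitotic or apoptotic.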

[1] = 12 h, 1 µM, compound concentration 1 uM
[2] = 12 h, 10 µM, compound concentration 10 uM
[3] = 24 h, 1 µM, compound concentration 1 uM
[4] = 24 h, 10 µM, compound concentration 10 uM
[5] = 48 h, 1 µM, compound concentration 1 uM
[6] = 48 h, 10 µM, compound concentration 10 uM

Structure (SMILES): O=c1cccc2n1C[C@@H]1CNC[C@H]2C1 [CYTISINICLINE]
- Population Apoptotic (%) [1]: 5.66% and 13.33%
- Population Fragmented Nuclei (%) [1]: 10.05% and 5.19%
- Population Healthy Nuclei (%) [1]: 61.9% and 75.32%
- Population Hoechst High Intensity Objects (%) [1]: 0%
- Population Membrane Permeable-Phenotype (%) [1]: 4.27% and 5.17%
- Population Mitochondria Different-Phenotype (%) [1]: 5.98% and 6.9%
- Population Mitotic Cells (%) [1]: 94.34% and 86.67%
- Population Normal (%) [1]: 100%
- Population Pyknosed Nuclei (%) [1]: 28.04% and 19.48%
- Population Tubulin-Different-Phenotype (%) [1]: 11.11% and 12.93%
- Total Cell Count [1]: 189 and 154
- Population Apoptotic (%) [2]: 15.38% and 16.67%
- Population Fragmented Nuclei (%) [2]: 13.5% and 4.41%
- Population Healthy Nuclei (%) [2]: 62.58% and 80.88%
- Population Hoechst High Intensity Objects (%) [2]: 0%
- Population Membrane Permeable-Phenotype (%) [2]: 11.76% and 2.42%
- Population Mitochondria Different-Phenotype (%) [2]: 9.8% and 7.27%
- Population Mitotic Cells (%) [2]: 84.62% and 83.33%
- Population Normal (%) [2]: 100%
- Population Pyknosed Nuclei (%) [2]: 23.93% and 14.71%
- Population Tubulin-Different-Phenotype (%) [2]: 20.59% and 20.61%
- Total Cell Count [2]: 163 and 204
- Population Apoptotic (%) [3]: 10.81% and 26.67%
- Population Fragmented Nuclei (%) [3]: 10.86% and 6.41%
- Population Healthy Nuclei (%) [3]: 72.4% and 83.97%
- Population Hoechst High Intensity Objects (%) [3]: 0%
- Population Membrane Permeable-Phenotype (%) [3]: 3.12% and 3.05%
- Population Mitochondria Different-Phenotype (%) [3]: 4.38% and 3.82%
- Population Mitotic Cells (%) [3]: 89.19% and 73.33%
- Population Normal (%) [3]: 100%
- Population Pyknosed Nuclei (%) [3]: 16.74% and 9.62%
- Population Tubulin-Different-Phenotype (%) [3]: 13.12% and 12.21%
- Total Cell Count [3]: 221 and 156
- Population Apoptotic (%) [4]: 8% and 22.22%
- Population Fragmented Nuclei (%) [4]: 9.26% and 6.16%
- Population Healthy Nuclei (%) [4]: 75.31% and 85.31%
- Population Hoechst High Intensity Objects (%) [4]: 0%
- Population Membrane Permeable-Phenotype (%) [4]: 6.56% and 4.44%
- Population Mitochondria Different-Phenotype (%) [4]: 5.74% and 5%
- Population Mitotic Cells (%) [4]: 92% and 77.78%
- Population Normal (%) [4]: 100%
- Population Pyknosed Nuclei (%) [4]: 15.43% and 8.53%
- Population Tubulin-Different-Phenotype (%) [4]: 20.49% and 23.33%
- Total Cell Count [4]: 162 and 211
- Population Apoptotic (%) [5]: 26.67% and 22.22%
- Population Fragmented Nuclei (%) [5]: 7.5% and 5.23%
- Population Healthy Nuclei (%) [5]: 86.25% and 83.01%
- Population Hoechst High Intensity Objects (%) [5]: 0%
- Population Membrane Permeable-Phenotype (%) [5]: 0.48% and 1.57%
- Population Mitotic Cells (%) [5]: 73.33% and 77.78%
- Population Normal (%) [5]: 100%
- Population Pyknosed Nuclei (%) [5]: 6.25% and 11.76%
- Population Tubulin-Different-Phenotype (%) [5]: 3.38% and 7.09%
- Total Cell Count [5]: 240 and 153
- Population Apoptotic (%) [6]: 62.5% and 28.57%
- Population Fragmented Nuclei (%) [6]: 8.67% and 8.44%
- Population Healthy Nuclei (%) [6]: 87.24% and 85.65%
- Population Hoechst High Intensity Objects (%) [6]: 0%
- Population Membrane Permeable-Phenotype (%) [6]: 0% and 2.46%
- Population Mitotic Cells (%) [6]: 37.5% and 71.43%
- Population Normal (%) [6]: 100%
- Population Pyknosed Nuclei (%) [6]: 4.08% and 5.91%
- Population Tubulin-Different-Phenotype (%) [6]: 8.19% and 18.72%
- Total Cell Count [6]: 196 and 237

Structure (SMILES): C[C@@H]1C[C@H]2[C@@H]3CCC4=CC(=O)C=C[C@]4(C)[C@@]3(F)[C@@H](O)C[C@]2(C)[C@@]1(O)C(=O)CO [DEXAMETHASONE]
- Population Apoptotic (%) [1]: 62% and 38%
- Population Fragmented Nuclei (%) [1]: 18% and 30%
- Population Healthy Nuclei (%) [1]: 66% and 48%
- Population Hoechst High Intensity Objects (%) [1]: 7% and 3%
- Population Membrane Permeable-Phenotype (%) [1]: 0% and 9%
- Population Mitochondria Different-Phenotype (%) [1]: 2% and 4%
- Population Mitotic Cells (%) [1]: 37% and 61%
- Population Normal (%) [1]: 92% and 96%
- Population Pyknosed Nuclei (%) [1]: 15% and 20%
- Population Tubulin-Different-Phenotype (%) [1]: 26% and 52%
- Population Apoptotic (%) [2]: 35% and 30%
- Population Fragmented Nuclei (%) [2]: 20% and 24%
- Population Healthy Nuclei (%) [2]: 65% and 52%
- Population Hoechst High Intensity Objects (%) [2]: 2% and 6%
- Population Membrane Permeable-Phenotype (%) [2]: 1% and 4%
- Population Mitochondria Different-Phenotype (%) [2]: 5% and 2%
- Population Mitotic Cells (%) [2]: 65% and 69%
- Population Normal (%) [2]: 98% and 93%
- Population Pyknosed Nuclei (%) [2]: 13% and 23%
- Population Tubulin-Different-Phenotype (%) [2]: 22% and 53%
- Population Apoptotic (%) [3]: 48% and 31%
- Population Fragmented Nuclei (%) [3]: 14% and 29%
- Population Healthy Nuclei (%) [3]: 68% and 50%
- Population Hoechst High Intensity Objects (%) [3]: 5% and 6%
- Population Membrane Permeable-Phenotype (%) [3]: 1% and 4%
- Population Mitochondria Different-Phenotype (%) [3]: 3% and 1%
- Population Mitotic Cells (%) [3]: 52% and 68%
- Population Normal (%) [3]: 94% and 93%
- Population Pyknosed Nuclei (%) [3]: 17% and 19%
- Population Tubulin-Different-Phenotype (%) [3]: 26% and 53%
- Population Apoptotic (%) [4]: 42% and 30%
- Population Fragmented Nuclei (%) [4]: 15% and 30%
- Population Healthy Nuclei (%) [4]: 65% and 44%
- Population Hoechst High Intensity Objects (%) [4]: 3% and 6%
- Population Membrane Permeable-Phenotype (%) [4]: 1% and 10%
- Population Mitochondria Different-Phenotype (%) [4]: 6% and 2%
- Population Mitotic Cells (%) [4]: 57% and 69%
- Population Normal (%) [4]: 96% and 93%
- Population Pyknosed Nuclei (%) [4]: 18% and 24%
- Population Tubulin-Different-Phenotype (%) [4]: 22% and 45%
- Population Apoptotic (%) [5]: 46% and 37%
- Population Fragmented Nuclei (%) [5]: 22% and 38%
- Population Healthy Nuclei (%) [5]: 52% and 46%
- Population Hoechst High Intensity Objects (%) [5]: 6% and 4%
- Population Membrane Permeable-Phenotype (%) [5]: 2% and 4%
- Population Mitochondria Different-Phenotype (%) [5]: 4%
- Population Mitotic Cells (%) [5]: 53% and 62%
- Population Normal (%) [5]: 93% and 95%
- Population Pyknosed Nuclei (%) [5]: 24% and 14%
- Population Tubulin-Different-Phenotype (%) [5]: 34% and 53%
- Population Apoptotic (%) [6]: 50% and 37%
- Population Fragmented Nuclei (%) [6]: 22% and 36%
- Population Healthy Nuclei (%) [6]: 55% and 43%
- Population Hoechst High Intensity Objects (%) [6]: 4% and 7%
- Population Membrane Permeable-Phenotype (%) [6]: 0% and 10%
- Population Mitochondria Different-Phenotype (%) [6]: 7% and 0%
- Population Mitotic Cells (%) [6]: 50% and 62%
- Population Normal (%) [6]: 95% and 92%
- Population Pyknosed Nuclei (%) [6]: 22% and 20%
- Population Tubulin-Different-Phenotype (%) [6]: 19% and 39%
